Bioassay records as filed in PubChem.
SENP7 inh – SENP7 protease inhibitors, primary screen, biochemical, luminescence, uHTS. inhibition, % at 5 µM. Sentrin-specific protease 7 (Homo sapiens), Q9BQF6. hit rate 1.5% among 330,000. recombinant SENP7, Z-RLRGG-aminoluciferin luminescence, 40 min. AID 434973, 2010;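 active = inhibition above about 50% at the single test dose, limit read from the data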
SENP8 block-1 – SENP8 protease inhibitors, primary screen, biochemical, luminescence; hit rate 1.2% among 330,000; purified SENP8, Z-RLRGG-aminoluciferin cleavage; inhibition, % at 10 µM; Sentrin-specific protease 8 (Homo sapiens), Q96LD8; in the data active = inhibition above about 50%
Target sequence (Q96LD8 whole entry, looked up): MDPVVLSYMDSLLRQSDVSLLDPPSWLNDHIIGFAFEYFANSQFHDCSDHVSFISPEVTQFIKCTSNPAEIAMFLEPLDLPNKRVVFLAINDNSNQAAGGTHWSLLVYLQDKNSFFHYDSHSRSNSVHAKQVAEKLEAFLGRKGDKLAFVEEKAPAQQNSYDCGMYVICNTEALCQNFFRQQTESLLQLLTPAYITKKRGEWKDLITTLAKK
SENP1 FRET inh – human SENP1 catalytic domain inhibitors, primary screen, biochemical, FRET, uHTS | recombinant SENP1 catalytic domain, CyPet-SUMO1-YPet FRET cleavage | Sentrin-specific protease 1 (Homo sapiens), Q9P0U3 | AID 624204, 2012 | inhibition, % at 10 µM | hit rate 0.21% among 360,000;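 active = inhibition at least 30% at 10 µM, raw YFP signal under a set limit, fluorescence ratio 0.5 to 1.5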
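Assay system: hSENP1 catalytic domain, recombinant. Amount: SENP1 enzyme, 20 pM final. Schedule: 50 min reaction, RT, dark. Technique: FRET, CFP and YFP emission. Control set: no-enzyme wells low, DMSO-plus-enzyme wells high control.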
SENP6 block – SENP6 protease inhibitors, primary screen, biochemical, luminescence, uHTS | Sentrin-specific protease 6 (Homo sapiens), Q9GZR1 | Recombinant SENP6 catalytic domain, aminoluciferin luminescence | inhibition, % at 10 µM | hit rate 1.8% among 330,000 | AID 2599, 2010;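 active = inhibition above about 50% at the single tested dose, limit read from the data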
SENP8 block-2 – human SENP8 protease inhibitors, primary screen, biochemical, fluorescence, Nedd8 protein substrate, uHTS. Sentrin-specific protease 8 (Homo sapiens), Q96LD8. recombinant SENP8. inhibition, % at 20 µM. hit rate 0.64% among 360,000. AID 602440, 2012; in the data active = inhibition mostly above about 40%, no sharp cut-off; inactive = mostly below about 27%
SENP8 confirm – SENP8 protease inhibitors, retest, confirmation, biochemical, luminescence, single concentration. hit rate 40% among 6,200. shares compounds with SENP7 inh. Recombinant SENP8, Z-RLRGG-aminoluciferin luminescence, 60 min. inhibition, % at 12.5 µM;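 active = mean inhibition across replicates above about 50%, limit read from the data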
SENP6 conf – SENP6 protease inhibitors, confirmation, biochemical, luminescence, single concentration; hit rate 58% among 6,200; AID 488915, 2010; recombinant SENP6, Z-RLRGG-aminoluciferin luminescence; shares compounds with SENP7 inh; inhibition, % at 12.5 µM
SENP7 conf – SENP7 protease inhibitors, retest, confirmation, biochemical, luminescence, single concentration; shares compounds with SENP7 inh; recombinant SENP7, Z-RLRGG-aminoluciferin luminescence, 40 min; inhibition, % at 12.5 µM; hit rate 69% among 6,200; AID 488917, 2010
Casp3 select – caspase-3 protease inhibitors, confirmation, selectivity assay for SENP inhibitor project, biochemical, single concentration; shares compounds with SENP7 inh; purified caspase-3, Z-DEVD-aminoluciferin luminescence, 60 min; inhibition, % at 12.5 µM; hit rate 60% among 6,200;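 active = mean inhibition above about 50%, limit read from the data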
Target sequence (P42574 28-227 limits assumed): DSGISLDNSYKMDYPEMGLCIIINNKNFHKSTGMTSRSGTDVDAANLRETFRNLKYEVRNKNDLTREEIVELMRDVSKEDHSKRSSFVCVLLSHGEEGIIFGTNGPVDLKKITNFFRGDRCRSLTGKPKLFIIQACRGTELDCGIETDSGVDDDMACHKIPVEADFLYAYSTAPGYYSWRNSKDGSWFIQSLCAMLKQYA
Luc interf – luminescence interference (SENP counter-screen) | Pre-incubated SENP8/Z-RLRGG-aminoluciferin, luciferase luminescence interference | shares compounds with SENP7 inh | inhibition, % at 12.5 µM | hit rate 39% among 6,200 | AID 488919;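 active = mean inhibition above about 50% when retested at one dose, limit read from the data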
Each line names hits and unclear results; the compound was inactive in the other large screens (follow-up assays come after a bar, where shown). Sampled rows, rich in hits. Any-hit rate of the full collection: about 2.5%.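 Rule for the calls, unless noted: active = mean inhibition above about 50% in the one-dose retest (limit read from the data); inactive = the rest.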

O=C(Nc1ccc(F)cc1F)c1ccc2c(=O)n3c(nc2c1)CCC3	SENP7 inh 61, SENP6 block 64 | SENP8 confirm inactive | SENP6 conf 52 | SENP7 conf 80 | Casp3 select 86 | Luc interf inactive
c1ccc(-c2nc3ccccc3s2)nc1	SENP7 inh 79, SENP8 block-1 76, SENP6 block 90 | SENP8 confirm inactive | SENP6 conf 89 | SENP7 conf 99 | Casp3 select 89 | Luc interf inactive
O=C(CSc1ccc2nnc(-c3cccnc3)n2n1)Nc1ccccc1C(F)(F)F	none
CCOC(=O)Cc1csc(NC(=O)c2cc3c(s2)CCCC3)n1	none
Fc1cccc(F)c1CSc1nc2ccccc2[nH]1	SENP7 inh 74, SENP8 block-1 52, SENP6 block 77 | SENP8 confirm 62 | SENP6 conf 62 | SENP7 conf 89 | Casp3 select 71 | Luc interf 74
CC1CCCN(c2ncnc3c2cnn3-c2ccc(Cl)cc2)C1 (stereo not given)	SENP7 inh 95, SENP8 block-1 94, SENP6 block 94 | SENP8 confirm 90 | SENP6 conf 94 | SENP7 conf 98 | Casp3 select 92 | Luc interf inactive
Cc1ccc(S(=O)(=O)Nc2ccccc2)cc1[N+](=O)[O-]	none (no result: SENP7 inh, SENP8 block-1, SENP6 block)
O=C(NC(Cc1c[nH]c2ccccc12)C(=O)O)c1cccc(S(=O)(=O)N2CCCCC2)c1 (stereo not given)	none (no result: SENP7 inh, SENP8 block-1, SENP6 block)
COc1ccc(-c2nsc3c(N4CCCC4)ncnc23)cc1	SENP7 inh 74, SENP6 block 52 | SENP8 confirm inactive | SENP6 conf inactive | SENP7 conf 51 | Casp3 select 58 | Luc interf inactive
CC(=O)Nc1ccc(-c2nnn(CC(=O)c3ccccc3)n2)cc1Cl	none
Cc1ccc(CNc2nc3ccccc3s2)s1	SENP7 inh 87, SENP8 block-1 76, SENP6 block 85 | SENP8 confirm 73 | SENP6 conf 72 | SENP7 conf 92 | Casp3 select 71 | Luc interf inactive
NC(=O)c1sc2nc3c(cc2c1N)CCC3	none
CN1N=C2c3ccccc3CCC2C1c1ccc(Cl)cc1 (stereo not given)	SENP8 block-1 59 | SENP8 confirm inactive | SENP6 conf inactive | SENP7 conf inactive | Casp3 select inactive | Luc interf inactive
O=C(Nc1ccc(OC(F)(F)F)cc1)c1ccc2ccccc2n1	none
CCC(=O)Nc1nc2ccc(S(C)(=O)=O)cc2s1	none
CCOc1ccc(NC(=O)c2c(N)n(C)c(=O)[nH]c2=O)cc1	SENP6 block 58 | SENP8 confirm inactive | SENP6 conf inactive | SENP7 conf inactive | Casp3 select inactive | Luc interf inactive
Cc1nn2cc(-c3ccccc3)nc2s1	SENP8 block-1 76, SENP6 block 72 | SENP8 confirm 77 | SENP6 conf 81 | SENP7 conf 97 | Casp3 select 91 | Luc interf 71
CCC(=O)N(CC)Cc1cc(=O)[nH]c2ccccc12	none
COc1ccccc1C(=O)Nc1ccc2nc3n(c(=O)c2c1)CCCC3	none
Cc1ccc(NC(=O)c2ocnc2C)cc1Cl	SENP7 inh 83, SENP8 block-1 61, SENP6 block 81 | SENP8 confirm 76 | SENP6 conf 77 | SENP7 conf 94 | Casp3 select 83 | Luc interf inactive
O=C(Cn1cnnn1)NCc1ccccc1	none
Fc1ccccc1N=C1NN=C(c2ccccc2)CS1	none
CCOC(=O)N1CCN(C/C(Cl)=C/c2ccccc2)CC1	none
CNC(=O)c1cc(Oc2ccc(NC(=O)Nc3ccc(Cl)c(C(F)(F)F)c3)cc2)ccn1	none
CCOc1ccc2oc(C(=O)Nc3cc(C)ccn3)c(C)c2c1	SENP7 inh 97.0, SENP8 block-1 89.5, SENP6 block 93.1 | SENP8 confirm inactive | SENP6 conf 62.8 | SENP7 conf 76.4 | Casp3 select 82.9 | Luc interf inactive
CCCNC(=O)c1ccc(C)c(NC(=O)C2=C(C)OCCS2)c1	none
CC1C(=O)N2CCCc3cc(NC(=O)c4ccccc4C(F)(F)F)cc1c32 (stereo not given)	none
COc1ccc(Cl)cc1NC(=O)c1[nH]nc(OC)c1[N+](=O)[O-]	none
Cc1cc(OCC(=O)N2CCN(c3ccccn3)CC2)c(C)cc1Br	none
O=C(Nc1nccs1)c1ccc(-c2ccccc2Cl)o1	SENP7 inh 70, SENP8 block-1 62, SENP6 block 79 | SENP8 confirm 66 | SENP6 conf 69 | SENP7 conf inactive | Casp3 select inactive | Luc interf inactive
Cc1ccc(NC(=O)c2cc3ccccc3o2)nc1	SENP7 inh 64.8, SENP6 block 63.3 | SENP8 confirm 57.7 | SENP6 conf 57.8 | SENP7 conf 87.2 | Casp3 select 73.7 | Luc interf 66.8
N/C(=N\OC(=O)c1cccc2ccccc12)c1ccccn1	SENP7 inh 77, SENP8 block-1 69, SENP6 block 80 | SENP8 confirm 81 | SENP6 conf 79 | SENP7 conf 94 | Casp3 select 79 | Luc interf 84
COc1ccccc1N=NC1C(=O)N(C(N)=S)N=C1C (stereo not given)	none
CCCCNC(=O)C1(C)CCCCN1C(=O)c1ccc2c(c1)C(C)(C)CCC2(C)C (stereo not given)	none (no result: SENP7 inh, SENP8 block-1, SENP6 block)
